pIC50: −log10 of the molar value. Active and inactive are the calls of the source. The rule behind the calls is not given here.
Experiments:
PC-3 [1] = test: Antimetastatic activity against human PC3 cells after 24 hrs by wound-healing assay; type: functional, cell-based; conditions: for IC50 / pIC50: PC-3, 24 h; for IC50: read-out: pIC50 (converted); for pIC50: read-out: IC50
Summary of the method: (§1)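 Scratch wound in PC-3 monolayer. Compounds dissolved in DMSO, added in triplicate, DMSO as vehicle control. Incubation 24 h, serum-starved. Cells then fixed and Diff-Quick stained. Cells migrated into the wound counted in three or more random fields at 400×, mean ± SEM per field. IC50 by nonlinear regression of log concentration versus cells/well.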

PC-3 [2] = test: Antimetastatic activity against human PC3 cells at 100 uM after 24 hrs by wound-healing assay; type: functional; conditions: PC-3, 24 h; summary of the method: as §1
PC-3 [3] = test: Antiinvasive activity against human PC3 cells at 50 uM by cultrex cell invasion assay; type: functional, cell-based
Summary of the method: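 Basement membrane extract coated upper chambers (4 h, 37 °C, 5% CO2) seeded with 50,000 PC-3 cells in serum-free RPMI plus compound at 50 µM. Lower chamber: RPMI, 10% FBS, fibronectin and N-formyl-met-leu-phe (10 nM) as chemoattractants. Migration 24 h at 37 °C. Invaded cells loaded with calcein-AM, fluorescence at 485/520 nm, counts from standard curve; n = 3, SD.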

PC-3 [4] = test: Antimetastatic activity against human PC3 cells at 50 uM after 24 hrs by wound-healing assay; type: functional; conditions: PC-3, 24 h; summary of the method: as §1
PC-3 [5] = test: Cytotoxicity against human PC3 cells up to 200 uM after 72 hrs by MTT assay; type: functional, cell-based
Summary of the method: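 PC-3 cells seeded at 8 × 10³ per well, attached 24 h. Switched to serum-free RPMI with compound at up to 200 µM, 72 h at 37 °C, 5% CO2. MTT added for 4 h, then solubilization/stop solution. Absorbance read at 570 nm; cells/well from a hemocytometer-based standard curve.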

PC-3 [6] = test: Ratio of compound IC50 to 5-(4-(ethylthio)benzylidene)imidazolidine-2,4-dione IC50 for human PC3 cells at 100 uM after 24 hrs by wound-healing assay; type: functional

IC50 (PC-3 [1]) [µM] | pIC50 (PC-3 [1]) | Structure (SMILES) | inhibition at 100 µM (PC-3 [2]) [%] | Activity (PC-3 [3]) | other results
81.8 | – | O=C1NC(=O)/C(=C/c2ccc(O)cn2)N1 | – | – | –
59.8 | – | COc1cccc(/C=C2\NC(=O)NC2=O)n1 | – | – | –
110 | 3.96 | CCCOc1ccc(/C=C2\NC(=O)NC2=O)c(OC)c1 | 23 | – | –
94 | 4.03 | COc1cc(/C=C2\NC(=O)NC2=O)ccc1OCC(=O)N1CCOCC1 | 33.2 | – | –
23.8 | 4.62 | O=C1NC(=O)/C(=C/c2ccc(OCc3ccc(F)cc3)cc2)N1 | 76.3 | Active | –
42.9 | 4.37 | CCSc1ccc(/C=C2\NC(=O)NC2=O)cc1 | – | Active | inhibition at 50 µM (PC-3 [4]): 42.9%
32.4 | – | O=C1NC(=O)/C(=C/c2cccc(-c3cccs3)n2)N1 | – | Active | –
60.7 | 4.22 | CC(C)(C)Oc1ccc(/C=C2\NC(=O)NC2=O)cc1 | 52.7 | – | –
86.5 | – | O=C1NC(=O)/C(=C/c2cccc3c2NCC3)N1 | – | – | –
19.7 | 4.71 | COc1cc(/C=C2\NC(=O)NC2=O)ccc1OCC(=O)c1ccccc1 | 91.8 | Active | –
187 | 3.73 | CCCOc1cc(OC)c(/C=C2\NC(=O)NC2=O)c(OC)c1Cl | 19 | – | –
77.1 | 4.11 | CCCOc1ccc(/C=C2\NC(=O)NC2=O)c(OCCC)c1 | 68.4 | – | –
8.09 | 5.09 | CCCOc1c(Br)cc(/C=C2\NC(=O)NC2=O)cc1OC | 97.4 | Active | Activity (PC-3 [5]): inactive; Ratio IC50 (PC-3 [6]): 5; Activity (PC-3 [1]): Dose-dependent effect
178 | – | O=C1NC(=O)/C(=C/c2ccncc2)N1 | – | – | –
155 | – | O=C1NC(=O)/C(=C/c2cccc3c2OCO3)N1 | – | – | –
35.6 | 4.45 | CCOc1cc(/C=C2\NC(=O)NC2=O)cc(Br)c1OCC | 77.5 | Active | –
54.2 | – | O=C1NC(=O)/C(=C/c2cnc[nH]2)N1 | – | – | –
48.6 | 4.31 | O=C1NC(=O)/C(=C/c2ccc(N3CCCC3)cc2)N1 | 75.9 | Active | –
128 | 3.89 | O=C1NC(=O)/C(=C/c2ccc(O)cc2)N1 [4-HYDROXYPHENYLMETHYLENE HYDANTOIN] | 34 | – | –
91 | 4.04 | COc1c(/C=C2\NC(=O)NC2=O)ccc(OC(C)(C)C)c1Cl | 39 | – | –
95.1 | – | Cc1nc[nH]c1/C=C1\NC(=O)NC1=O | – | – | –
85.9 | 4.07 | COc1cc(/C=C2\NC(=O)NC2=O)ccc1OCC(=O)N1CCCC1 | 36.3 | – | –
199 | – | O=C1NC(=O)/C(=C/c2cc(I)c[nH]2)N1 | – | – | –
99.1 | – | O=C1NC(=O)/C(=C/c2cc(O)c[nH]2)N1 | – | – | –
21.8 | 4.66 | C#CCOc1c(Cl)cc(/C=C2\NC(=O)NC2=O)cc1OC | 88.8 | Active | –
46 | 4.34 | CC(C)CCOc1ccc(/C=C2\NC(=O)NC2=O)cc1 | 66.7 | – | –
44.7 | 4.35 | CSc1ccc(/C=C2\NC(=O)NC2=O)cc1 | 80.9 | Active | –
49.7 | – | O=C1NC(=O)/C(=C/c2c[nH]c3ncccc23)N1 | – | – | –
